F508del corr: CFTR F508del correction in bronchial cells. CFBE cells, YFP halide quenching; stimulated with forskolin plus potentiator P3; % fluorescence drop versus neutral controls. activity (quench increase), % at 7.58 µM. 350,000 compounds, 0.36% hits;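 active means mean added fluorescence quench of at least 8% versus neutral control, with both replicates also reaching 8%; inconclusive means only one of the mean or replicate conditions met; inactive means mean below 8% and not both replicates reaching 8%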;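 further: cells transiently co-express mutant CFTR-F508del with the halide-sensitive YFP; corrector assay measuring rescue of mutant channel to the surface after 24 h compound exposure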
E-sel inducer: E-selectin induction on HUVECs | HUVEC E-selectin immunofluorescence imaging; normalized: neutral wells 0, TNF-alpha wells 100 | P16581 | AID 686992 | activation, % at 7.58 µM | 260,000 compounds, 0.37% hits;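 active means mean E-selectin-positive cell signal at least 10% of the positive control, reached in at least 60% of replicates, without over 20% cell loss; inconclusive means no rule given, readout overlaps actives, possibly toxicity-flagged; inactive means the rest, including those meeting only one limit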
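System: HUVEC / Compound: single concentration / Signal: immunofluorescence imaging / Read-out: percent E-selectin-positive cells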
FGF22 binding: shifts melting point of recombinant human FGF22 | Q9HCT0 | recombinant FGF22 thermal shift, SYPRO orange fluorescence; percent of sucrose octasulfate shift, DMSO zero | activity (Tm shift, normalised), % at 9.99 µM | 340,000 compounds, 1.5% hits | AID 651658;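 active means mean Tm shift, scaled 0 neutral to 100 positive control, at about 1.3% or above, every replicate too, limit read from the data; inconclusive means no clear call, values can overlap the other calls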
Target sequence (Q9HCT0 whole entry, looked up): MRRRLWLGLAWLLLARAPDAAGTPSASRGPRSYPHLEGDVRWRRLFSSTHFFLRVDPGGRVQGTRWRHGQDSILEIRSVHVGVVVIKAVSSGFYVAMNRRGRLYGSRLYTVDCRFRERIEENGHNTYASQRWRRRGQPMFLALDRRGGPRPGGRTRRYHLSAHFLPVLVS
S100A4 MyoIIA: S100A4-myosin IIA interaction inhibition; P26447; S100A4/TAMRA-MyoIIA peptide fluorescence polarization; inhibition, % at 10.7 µM; 360,000 compounds, 0.14% hits; AID 652163;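 active means mean inhibition of at least 70% across replicates, with every replicate also reaching that level; inconclusive means mean inhibition reaches 70% but some replicates fall short; inactive means mean inhibition below 70%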
Target sequence (P26447 whole entry, looked up): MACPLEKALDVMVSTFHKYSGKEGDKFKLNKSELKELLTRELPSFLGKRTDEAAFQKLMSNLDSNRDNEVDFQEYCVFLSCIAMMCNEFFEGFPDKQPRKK
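Assay system: human S100A4 monomer with TAMRA-labelled myosin IIA peptide / Buffer or medium: Calcium-containing HEPES buffer, pH 7.2 / Reagent: TAMRA-labelled myosin IIA heavy-chain peptide probe, 5 nM / Compound: one dose per compound / Timing: polarization read 5 min after assay mix addition, stable 5–60 min / Benchmarks: neutral control DMSO, positive control TFP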
HIV Env fusion: HIV envelope-mediated fusion inhibition | HeLa-JRFL Env/CEM21 cell fusion, luciferase | inhibition, % at 12.3 µM | 360,000 compounds, 1.1% hits | AID 651610;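 active means mean replicate inhibition score of at least 50 and every replicate individually at or above 50; inconclusive means only one of the two criteria met; inactive means mean below 50 and not all replicates reaching 50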
Each line names hits and unclear results; the compound was inactive in the other large screens; [ ] = another dose, or the depositor's remark. Hits are enriched below; roughly 2.7% of the tested compounds scored in any of these assays.

CCC(C)C(NC(=O)OC(C)(C)C)C(=O)NC(C)C(N)=O (configuration not stated)	FGF22 binding 42.9
CCN(CCCNC(=O)CC(C(=O)N1CCc2ccccc21)n1ccnc1)c1ccccc1 (configuration not stated)	HIV Env fusion 63 (no result: F508del corr, E-sel inducer, FGF22 binding, S100A4 MyoIIA)
COc1ccc(S(=O)(=O)N2CCCCC2)cc1NC(=O)Cc1sc(C)nc1-c1ccc(F)cc1	HIV Env fusion 80.4
CNC(=O)C[C@@H]1CC[C@@H]2[C@H](COC[C@H](O)CN2Cc2ccncc2)O1	none (no result: HIV Env fusion)
O=C(NCCc1ccccc1)c1ccc2c(c1)OCCO2	HIV Env fusion 92.2
O=C(Cc1ccncc1)NCC[C@@H]1CC[C@@H](NC(=O)C2CC2)[C@@H](CO)O1	none
Cc1nc2c(-c3ccc(F)cc3)c(C)nn2c(C)c1CCC(=O)N1CCN(c2ccc(F)cc2)CC1	HIV Env fusion 56
CCS(=O)(=O)c1nc(S(=O)(=O)c2ccc(Cl)cc2)c(N2CCC3(CC2)OCCO3)s1	FGF22 binding 43 (no result: E-sel inducer)
CCOc1ccc2[nH]c3c(NCCCOC)ncnc3c2c1	none (no result: E-sel inducer)
CCCCCc1c(-c2ccccc2F)ncn1CCc1ccccc1OC	none

Screens from PubChem BioAssay.
